Experimental data as given in ChEMBL document CHEMBL4118153, “Exploiting polarity and chirality to probe the Hsp90 C-terminus” (Bioorg Med Chem, 2018).
Each block holds one molecule with its values, some of them ahead of it. Calls of active or inactive are those of the source. No cut-off for these calls is given here.

How the values were obtained:
SK-BR-3 [1] = test: Antiproliferative activity against human SKBR3 cells; assay type: functional, cell-based
Procedure, shortened: (§1)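 Cells were grown in 1:1 Advanced DMEM/F12 with non-essential amino acids, 2 mM L-glutamine, penicillin/streptomycin and 10% FBS at 37 °C, 5% CO2. They were seeded at 2000/well and left to attach overnight, then exposed to serial compound dilutions (1% DMSO final) for 72 h. Viable cells were read with an […] proliferation kit and normalized to 1% DMSO controls (100%). IC50 came from separate triplicate experiments.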

MCF7 = test: Antiproliferative activity against human MCF7 cells after 72 hrs by MTS/PMS assay; assay type: functional, cell-based; settings: MCF7, 72 h; procedure, shortened: as §1
SK-BR-3 [2] = test: Antiproliferative activity against human SKBR3 cells after 72 hrs by MTS/PMS assay; assay type: functional, cell-based; settings: SK-BR-3, 72 h; procedure, shortened: as §1
Heat shock protein HSP90 [3] = target: T1, Heat shock protein HSP90 (Homo sapiens, UniProt P07900+P08238); test: Inhibition of Hsp90 C-terminal domain in human MCF7 cells assessed as effect on heat shock response-induced Hsp90 level at 0.5 to 5 fold antiproliferative EC50 after 24 hrs by Western blot analysis; assay type: cell-based; settings: mcf7, 24 h
Procedure, shortened: (§2)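 MCF-7 cells, cultured as for proliferation, were treated for 24 h with compound in DMSO (1% final) or DMSO vehicle. Cells were harvested in cold PBS and lysed on ice for 1 h in RIPA with 1 mM PMSF, 2 mM orthovanadate and protease inhibitors. Lysates were cleared at 14000g, quantified by BCA, and 20 μg protein was run reducing, blotted to nitrocellulose and probed with specific antibodies plus HRP secondary, with chemiluminescent detection.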

Heat shock protein HSP90 [4] = target: T1, Heat shock protein HSP90; test: Inhibition of Hsp90 C-terminal domain in human MCF7 cells assessed as effect on heat shock response-induced Hsp70 level at 0.5 to 5 fold antiproliferative EC50 after 24 hrs by Western blot analysis; assay type: cell-based; settings: mcf7, 24 h; procedure, shortened: as §2
Heat shock protein HSP90 [5] = target: T1, Heat shock protein HSP90; test: Inhibition of Hsp90 C-terminal domain in human MCF7 cells assessed as induction of CDK6 degradation at 0.5 to 5 fold antiproliferative EC50 after 24 hrs by Western blot analysis; assay type: cell-based; procedure, shortened: as §2
Heat shock protein HSP90 [6] = target: T1, Heat shock protein HSP90; test: Inhibition of Hsp90 C-terminal domain in human MCF7 cells assessed as induction of ERalpha degradation at 0.5 to 5 fold antiproliferative EC50 after 24 hrs by Western blot analysis; assay type: cell-based; procedure, shortened: as §2
Heat shock protein HSP90 [7] = target: T1, Heat shock protein HSP90; test: Inhibition of Hsp90 C-terminal domain in human MCF7 cells assessed as induction of Her2 degradation at 0.5 to 5 fold antiproliferative EC50 after 24 hrs by Western blot analysis; assay type: cell-based; procedure, shortened: as §2

- EC50 (MCF7): 1.9 µM
- EC50 (SK-BR-3 [2]): 2.1 µM
Compound: COc1cccc(-c2cc(C(=O)Nc3cc4ccc(OC5CCN(CCO)CC5)c(C)c4oc3=O)ccc2OC)c1

- inhibition (Heat shock protein HSP90 [5]): Active
- inhibition (Heat shock protein HSP90 [6]): Active
- inhibition (Heat shock protein HSP90 [7]): Active
Compound: COc1cccc(-c2cc(C(=O)Nc3cc4ccc(O[C@H]5CC[C@@H](N)CC5)c(C)c4oc3=O)ccc2OC)c1
- inhibition (INH) (Heat shock protein HSP90 [3]): Not Active
- inhibition (INH) (Heat shock protein HSP90 [4]): Not Active

- EC50 (MCF7): 2.66 µM
- EC50 (SK-BR-3 [2]): 1.7 µM
Compound: COc1cccc(-c2cc(C(=O)Nc3cc4ccc(OC5CCCN(CCO)C5)c(C)c4oc3=O)ccc2OC)c1 (stereo not drawn)

- EC50 (MCF7): 2.1 µM
- EC50 (SK-BR-3 [2]): 4 µM
Compound: COCCN1CCC(Oc2ccc3cc(NC(=O)c4ccc(OC)c(-c5cccc(OC)c5)c4)c(=O)oc3c2C)CC1

- EC50 (MCF7): 13.3 µM
- EC50 (SK-BR-3 [2]): 7 µM
Compound: COCCN1CCCC(Oc2ccc3cc(NC(=O)c4ccc(OC)c(-c5cccc(OC)c5)c4)c(=O)oc3c2C)C1 (stereo not drawn)

- inhibition (Heat shock protein HSP90 [5]): Active
- inhibition (Heat shock protein HSP90 [6]): Active
- inhibition (Heat shock protein HSP90 [7]): Active
Compound: COc1cccc(-c2cc(C(=O)Nc3cc4ccc(O[C@H]5CC[C@H](N)CC5)c(C)c4oc3=O)ccc2OC)c1
- inhibition (INH) (Heat shock protein HSP90 [3]): Not Active
- inhibition (INH) (Heat shock protein HSP90 [4]): Not Active

- inhibition (Heat shock protein HSP90 [5]): Active
- inhibition (Heat shock protein HSP90 [6]): Active
- inhibition (Heat shock protein HSP90 [7]): Active
Compound: COc1cccc(-c2cc(C(=O)Nc3cc4ccc(O[C@H]5CC[C@H](N(C)C)CC5)c(C)c4oc3=O)ccc2OC)c1
- inhibition (INH) (Heat shock protein HSP90 [3]): Not Active
- inhibition (INH) (Heat shock protein HSP90 [4]): Not Active

The next lines start with the molecule.

Compound: COc1cccc(-c2cc(C(=O)Nc3cc4ccc(O[C@@H]5OC(C)(C)[C@H](OC)[C@@H](O)[C@H]5O)c(C)c4oc3=O)ccc2OC)c1
- EC50 (SK-BR-3 [1]): 7 µM

Compound: COc1cccc(-c2cc(C(=O)N[C@H]3CC[C@H](c4ccc(OC5CCN(CCO)CC5)cc4)CC3)ccc2OC)c1
- EC50 (MCF7): 0.38 µM
- EC50 (SK-BR-3 [2]): 0.285 µM

Compound: COc1cccc(-c2cc(C(=O)N[C@H]3CC[C@H](c4ccc(OC5CCCN(CCO)C5)cc4)CC3)ccc2OC)c1 (stereo partly drawn)
- EC50 (MCF7): 0.625 µM
- EC50 (SK-BR-3 [2]): 0.45 µM

Compound: COCCN1CCCC(Oc2ccc([C@H]3CC[C@H](NC(=O)c4ccc(OC)c(-c5cccc(OC)c5)c4)CC3)cc2)C1 (stereo partly drawn)
- EC50 (MCF7): 3 µM
- EC50 (SK-BR-3 [2]): 0.9 µM

Compound: COCCN1CCC(Oc2ccc([C@H]3CC[C@H](NC(=O)c4ccc(OC)c(-c5cccc(OC)c5)c4)CC3)cc2)CC1
- EC50 (MCF7): 0.52 µM
- EC50 (SK-BR-3 [2]): 0.363 µM

Compound: CO[C@@H]1[C@@H](OC(N)=O)[C@@H](O)[C@H](Oc2ccc3c(O)c(NC(=O)c4ccc(O)c(CC=C(C)C)c4)c(=O)oc3c2C)OC1(C)C [NOVOBIOCIN]
- EC50 (SK-BR-3 [1]): 700 µM
